# Laboratory results: ChEMBL document CHEMBL3286203, “Reactive oxygen species (ROS) inducible DNA cross-linking agents and their effect on cancer cells and normal lymphocytes” (J Med Chem, 2014)
# Calls of active or inactive are those of the source. The calls are words filed in the database; no cut-off is given here.
# Key:
# MDA-MB-468 = assay: Cytotoxicity against human MDA-MB-468 cells assessed as growth inhibition at 10 uM after 48 hrs by SRB assay; type: functional, cell-based
# How it was run: (§1)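 Single-dose screen run by the NCI Developmental Therapeutics Program (NCI-60). Cells were grown in RPMI 1640 with 5% fetal bovine serum and 2 mM L-glutamine. They were plated at 5000–40 000 cells/well, depending on doubling time. Each line was run in two plates and exposed to 10 μM drug for 48 h at 37 °C, 5% CO2, 100% humidity. Read-out was growth percent.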
# SR = assay: Cytotoxicity against human SR cells assessed as growth inhibition at 10 uM after 48 hrs by SRB assay; type: functional, cell-based
# How it was run: (§2)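 NCI-60 DTP human tumour line screen. Cells grown in RPMI 1640 with 5% fetal bovine serum and 2 mM L-glutamine, plated at 5000–40 000 cells/well according to doubling time. Single dose of 10 μM for 48 h at 37 °C, 5% CO2, 95% air, 100% humidity, two plates per line. Read-out is growth percent.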
# Hs-578T = assay: Cytotoxicity against human Hs578T cells assessed as growth inhibition at 10 uM after 48 hrs by SRB assay; type: functional, cell-based
# How it was run: (§3)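 NCI DTP 60-cell-line screen run at the NCI. Cells were grown in RPMI 1640 with 5% FBS and 2 mM L-glutamine. They were seeded at 5000–40 000 cells/well depending on doubling time and grown in two plates per line. Each was exposed to a single 10 μM dose for 48 h at 37 °C, 5% CO2, 95% air, 100% humidity. Read-out was percent growth.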
# [1] = Induction of [32P]-labeled 49-mer oligonucleotide duplex DNA 12 with GNC sequence at terminus (unknown origin) interstrand cross-linking at 1 mM after 16 hrs by PAGE in presence of H2O2
# How it was run: (§4)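 32P-labelled 12a (1.0 μM) annealed with 1.5 equiv of 12b in 10 mM potassium phosphate pH 7 / 100 mM NaCl (65 °C for 3 min, then slow cooling). Duplex incubated with compound (final 1 μM–5 mM), with or without H2O2, in NaCl and potassium phosphate pH 8 at room temperature for 16 h. Quenched in formamide; 20% denaturing PAGE.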
# SF-295 = assay: Cytotoxicity against human SF295 cells assessed as growth inhibition at 10 uM after 48 hrs by SRB assay; type: functional, cell-based; how it was run: as §1
# OVCAR-3 = assay: Cytotoxicity against human OVCAR3 cells assessed as growth inhibition at 10 uM after 48 hrs by SRB assay; type: functional, cell-based; how it was run: as §1
# SK-OV-3 = assay: Cytotoxicity against human SKOV3 cells assessed as growth inhibition at 10 uM after 48 hrs by SRB assay; type: functional, cell-based; how it was run: as §1
# SK-MEL-28 = assay: Cytotoxicity against human SK-MEL-28 cells assessed as growth inhibition at 10 uM after 48 hrs by SRB assay; type: functional, cell-based; how it was run: as §1
# CCRF-CEM = assay: Cytotoxicity against human CCRF-CEM cells assessed as growth inhibition at 10 uM after 48 hrs by SRB assay; type: functional, cell-based; how it was run: as §3
# SK-MEL-5 = assay: Cytotoxicity against human SK-MEL-5 cells assessed as growth inhibition at 10 uM after 48 hrs by SRB assay; type: functional, cell-based; how it was run: as §1
# 786-0 = assay: Cytotoxicity against human 786-0 cells assessed as growth inhibition at 10 uM after 48 hrs by SRB assay; type: functional, cell-based; how it was run: as §3
# LOX IMVI = assay: Cytotoxicity against human LOXIMVI cells assessed as growth inhibition at 10 uM after 48 hrs by SRB assay; type: functional, cell-based; how it was run: as §3
# BT-549 = assay: Cytotoxicity against human BT549 cells assessed as growth inhibition at 10 uM after 48 hrs by SRB assay; type: functional, cell-based; how it was run: as §3
# A498 = assay: Cytotoxicity against human A498 cells assessed as growth inhibition at 10 uM after 48 hrs by SRB assay; type: functional, cell-based; how it was run: as §3
# MDA-MB-231 = assay: Cytotoxicity against human MDA-MB-231 cells assessed as growth inhibition at 10 uM after 48 hrs by SRB assay; type: functional, cell-based; how it was run: as §1
# NCI-H23 = assay: Cytotoxicity against human NCI-H23 cells assessed as growth inhibition at 10 uM after 48 hrs by SRB assay; type: functional, cell-based; how it was run: as §1
# ACHN = assay: Cytotoxicity against human ACHN cells assessed as growth inhibition at 10 uM after 48 hrs by SRB assay; type: functional, cell-based; how it was run: as §3
# SNB-19 = assay: Cytotoxicity against human SNB19 cells assessed as growth inhibition at 10 uM after 48 hrs by SRB assay; type: functional, cell-based; how it was run: as §2
# RPMI-8226 = assay: Cytotoxicity against human RPMI8226 cells assessed as growth inhibition at 10 uM after 48 hrs by SRB assay; type: functional, cell-based; how it was run: as §1
# NCI-H226 = assay: Cytotoxicity against human NCI-H226 cells assessed as growth inhibition at 10 uM after 48 hrs by SRB assay; type: functional, cell-based; how it was run: as §1
# HOP-62 = assay: Cytotoxicity against human HOP62 cells assessed as growth inhibition at 10 uM after 48 hrs by SRB assay; type: functional, cell-based; how it was run: as §3
# SNB-75 = assay: Cytotoxicity against human SNB75 cells assessed as growth inhibition at 10 uM after 48 hrs by SRB assay; type: functional, cell-based; how it was run: as §2
# T47D = assay: Cytotoxicity against human T47D cells assessed as growth inhibition at 10 uM after 48 hrs by SRB assay; type: functional, cell-based; how it was run: as §2
# HL-60(TB) = assay: Cytotoxicity against human HL-60(TB) cells assessed as growth inhibition at 10 uM after 48 hrs by SRB assay; type: functional, cell-based; how it was run: as §3
# NCI/ADR-RES = assay: Cytotoxicity against human NCI-ADR-RES cells assessed as growth inhibition at 10 uM after 48 hrs by SRB assay; type: functional, cell-based; how it was run: as §1
# HT-29 = assay: Cytotoxicity against human HT-29 cells assessed as growth inhibition at 10 uM after 48 hrs by SRB assay; type: functional, cell-based; how it was run: as §3
# SF-539 = assay: Cytotoxicity against human SF539 cells assessed as growth inhibition at 10 uM after 48 hrs by SRB assay; type: functional, cell-based; how it was run: as §1
# [2] = Induction of [32P]-labeled 49-mer oligonucleotide duplex DNA 12 with GNC sequence at terminus (unknown origin) interstrand cross-linking at 1 mM after 16 hrs by PAGE; how it was run: as §4
# SW-620 = assay: Cytotoxicity against human SW620 cells assessed as growth inhibition at 10 uM after 48 hrs by SRB assay; type: functional, cell-based; how it was run: as §2
# HCT-15 = assay: Cytotoxicity against human HCT15 cells assessed as growth inhibition at 10 uM after 48 hrs by SRB assay; type: functional, cell-based; how it was run: as §3
# MCF7 = assay: Cytotoxicity against human MCF7 cells assessed as growth inhibition at 10 uM after 48 hrs by SRB assay; type: functional, cell-based; how it was run: as §1
# NCI-H522 = assay: Cytotoxicity against human NCI-H522 cells assessed as growth inhibition at 10 uM after 48 hrs by SRB assay; type: functional, cell-based; how it was run: as §1
# CAKI-1 = assay: Cytotoxicity against human Caki1 cells assessed as growth inhibition at 10 uM after 48 hrs by SRB assay; type: functional, cell-based; how it was run: as §3
# HCT-116 = assay: Cytotoxicity against human HCT116 cells assessed as growth inhibition at 10 uM after 48 hrs by SRB assay; type: functional, cell-based; how it was run: as §3
# SN12C = assay: Cytotoxicity against human SN12C cells assessed as growth inhibition at 10 uM after 48 hrs by SRB assay; type: functional, cell-based; how it was run: as §2
# M14 = assay: Cytotoxicity against human M14 cells assessed as growth inhibition at 10 uM after 48 hrs by SRB assay; type: functional, cell-based; how it was run: as §3
SMILES,growth inhibition (GI) (MDA-MB-468),growth inhibition (GI) (SR),growth inhibition (GI) (Hs-578T),Activity [1],growth inhibition (GI) (SF-295),growth inhibition (GI) (OVCAR-3),growth inhibition (GI) (SK-OV-3),growth inhibition (GI) (SK-MEL-28),growth inhibition (GI) (CCRF-CEM),growth inhibition (GI) (SK-MEL-5),growth inhibition (GI) (786-0),growth inhibition (GI) (LOX IMVI),growth inhibition (GI) (BT-549),growth inhibition (GI) (A498),growth inhibition (GI) (MDA-MB-231),growth inhibition (GI) (NCI-H23),growth inhibition (GI) (ACHN),growth inhibition (GI) (SNB-19),growth inhibition (GI) (RPMI-8226),growth inhibition (GI) (NCI-H226),further results
CC1(C)OB(c2ccc(N(CCCl)CCBr)cc2)OC1(C)C,Active,Active,Active,37%,Active,Active,Active,Active,Active,Active,Active,Active,Active,Active,Active,Active,Active,Active,Active,Active,growth inhibition (GI) (HOP-62): Active; growth inhibition (GI) (SNB-75): Active; growth inhibition (GI) (T47D): Active; growth inhibition (GI) (HL-60(TB)): Active; growth inhibition (GI) (NCI/ADR-RES): Active; growth inhibition (GI) (HT-29): Active; growth inhibition (GI) (SF-539): Active; Activity [2]: inactive; growth inhibition (GI) (SW-620): Active; growth inhibition (GI) (HCT-15): Active; growth inhibition (GI) (MCF7): Active; growth inhibition (GI) (NCI-H522): Active; growth inhibition (GI) (CAKI-1): Active; growth inhibition (GI) (HCT-116): Active; growth inhibition (GI) (SN12C): Active; growth inhibition (GI) (M14): Active
CC1(C)OB(c2ccc(N(CCBr)CCBr)cc2)OC1(C)C,Active,Active,Active,37%,Active,Active,Active,Active,Active,Active,Active,Active,Active,Active,Active,Active,Active,Active,Active,Active,growth inhibition (GI) (HOP-62): Active; growth inhibition (GI) (SNB-75): Active; growth inhibition (GI) (T47D): Active; growth inhibition (GI) (HL-60(TB)): Active; growth inhibition (GI) (NCI/ADR-RES): Active; growth inhibition (GI) (HT-29): Active; growth inhibition (GI) (SF-539): Active; Activity [2]: inactive; growth inhibition (GI) (SW-620): Active; growth inhibition (GI) (HCT-15): Active; growth inhibition (GI) (MCF7): Active; growth inhibition (GI) (NCI-H522): Active; growth inhibition (GI) (CAKI-1): Active; growth inhibition (GI) (HCT-116): Active; growth inhibition (GI) (SN12C): Active; growth inhibition (GI) (M14): Active
CC1(C)OB(c2ccc(COC(=O)N(CCCl)CCCl)cc2)OC1(C)C,inactive,inactive,inactive,inactive,inactive,inactive,inactive,inactive,inactive,inactive,inactive,inactive,inactive,inactive,inactive,inactive,inactive,inactive,inactive,inactive,growth inhibition (GI) (HOP-62): inactive; growth inhibition (GI) (SNB-75): inactive; growth inhibition (GI) (T47D): inactive; growth inhibition (GI) (HL-60(TB)): inactive; growth inhibition (GI) (NCI/ADR-RES): inactive; growth inhibition (GI) (HT-29): inactive; growth inhibition (GI) (SF-539): inactive; Activity [2]: inactive; growth inhibition (GI) (SW-620): inactive; growth inhibition (GI) (HCT-15): inactive; growth inhibition (GI) (MCF7): inactive; growth inhibition (GI) (NCI-H522): inactive; growth inhibition (GI) (CAKI-1): inactive; growth inhibition (GI) (HCT-116): inactive; growth inhibition (GI) (SN12C): inactive; growth inhibition (GI) (M14): inactive
